Experimental findings from ChEMBL document CHEMBL4152342, “Novel series of 6-(2-substitutedacetamido)-4-anilinoquinazolines as EGFR-ERK signal transduction inhibitors in MCF-7 breast cancer cells” (Eur J Med Chem, 2018) are described below.

The subject of one experiment is MCF7. As to the kind of experiment: Antiproliferative activity against human MCF7 cells after 48 hrs by MTT assay. The class given is functional, cell-based. To be noted: MCF7, 48 h. A digest of the protocol:
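Cells seeded at 30,000 per well, grown 24 h at 37 °C, 5% CO2, then exposed to 5-fold serial dilutions of compound (dissolved in 1% DMSO) for 48 h under same conditions. MTT added at 5 mg/mL; after lysis, absorbance read at 570 nm 4 h later. IC50 taken from exponential viability-versus-concentration curve relative to untreated controls.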
On the technique in general: Tetrazolium assays rely on reduction of a dye to a coloured formazan, in cell work by metabolically active cells.

The subject of experiment [1] is HepG2. Nature of the experiment: Antiproliferative activity against human HepG2 cells after 48 hrs by MTT assay. The class given is functional, cell-based. To be noted: HepG2, 48 h.
Experiment [2] concerns HepG2. As to the kind of experiment: Potency index, ratio of erlotinib IC50 to compound IC50 for human HepG2 cells. The format is functional.

Consider `O=C(CN1CCOCC1)Nc1ccc2ncnc(Nc3ccc(OCc4cccc(F)c4)cc3)c2c1`, for which the IC50 in the experiment with MCF7 and with HepG2 [1] was > 100 µM throughout.
In the case of `O=C(CN1CCCCC1)Nc1ccc2ncnc(Nc3ccc(Cl)cc3)c2c1`, the IC50 in the experiment on MCF7 is > 100 µM; in the experiment with HepG2 [1] it was 16 µM.
`O=C(CN1CCCC1)Nc1ccc2ncnc(Nc3ccc(Cl)c(C(F)(F)F)c3)c2c1`: the half-maximal inhibitory concentration (IC50) in the experiment with MCF7 and with HepG2 [1] was > 100 µM throughout.
Take `O=C(CN1CCOCC1)Nc1ccc2ncnc(Nc3cccc(C(F)(F)F)c3)c2c1`: the IC50 in the experiment on MCF7 is 15 µM; in the experiment with HepG2 [1], > 100 µM.
Consider `CN1CCN(CC(=O)Nc2ccc3ncnc(Nc4ccc(Cl)cc4)c3c2)CC1`, for which the IC50 in the experiment with MCF7 was 15 µM; in the experiment on HepG2 [1], > 100 µM.
Regarding `O=C(CN1CCCC1)Nc1ccc2ncnc(Nc3cccc(Cl)c3)c2c1`, the IC50 with MCF7 and with HepG2 [1] was > 100 µM in each case.
As for `O=C(CN1CCOCC1)Nc1ccc2ncnc(Nc3ccc(Cl)c(C(F)(F)F)c3)c2c1`, the IC50 in the experiment with MCF7 and with HepG2 [1] was > 100 µM each time.
For the compound `O=C(CN1CCCCC1)Nc1ccc2ncnc(Nc3ccc(Br)cc3)c2c1`, the IC50 in the experiment on MCF7 and in the experiment on HepG2 [1] was > 100 µM throughout.
Consider `O=C(CN1CCCCC1)Nc1ccc2ncnc(Nc3cccc(C(F)(F)F)c3)c2c1`, for which the concentration for half-maximal inhibition (IC50) in the experiment on MCF7 and in the experiment with HepG2 [1] was > 100 µM each time.
On to `O=C(CN1CCOCC1)Nc1ccc2ncnc(Nc3cccc(Cl)c3)c2c1`, for which the half-maximal inhibitory concentration (IC50) with MCF7 and with HepG2 [1] was > 100 µM each time.
As for `CN1CCN(CC(=O)Nc2ccc3ncnc(Nc4ccc(Br)cc4)c3c2)CC1`, the IC50 in the experiment with MCF7 and in the experiment with HepG2 [1] was > 100 µM each time.
As to `O=C(CN1CCCCC1)Nc1ccc2ncnc(Nc3cccc(Br)c3)c2c1`, the half-inhibitory concentration (IC50) in the experiment with MCF7 was 3 µM; in the experiment on HepG2 [1], 16 µM.
Take `O=C(CN1CCCC1)Nc1ccc2ncnc(Nc3ccc(Cl)cc3)c2c1`: the results for the half-inhibitory concentration (IC50) in the experiment with MCF7 and in the experiment on HepG2 [1] were 16 µM and 18 µM, respectively.
For the compound `O=C(CN1CCCC1)Nc1ccc2ncnc(Nc3ccc(OCc4ccccc4)cc3)c2c1`, the IC50 in the experiment on MCF7 and in the experiment on HepG2 [1] was > 100 µM each time.
Take `O=C(CN1CCCCC1)Nc1ccc2ncnc(Nc3ccc(Cl)c(C(F)(F)F)c3)c2c1`: the 50% inhibitory concentration (IC50) with MCF7 and in the experiment with HepG2 [1] was > 100 µM each time.
In the case of `CN1CCN(CC(=O)Nc2ccc3ncnc(Nc4cccc(Br)c4)c3c2)CC1`, the concentration for half-maximal inhibition (IC50) was 10 µM in the experiment with MCF7 and 25.3 µM in the experiment with HepG2 [1].
On to `O=C(CN1CCOCC1)Nc1ccc2ncnc(Nc3ccc(Cl)cc3)c2c1`, for which the 50% inhibitory concentration (IC50) in the experiment with MCF7 and in the experiment with HepG2 [1] was > 100 µM in each case.
As to `O=C(CN1CCCC1)Nc1ccc2ncnc(Nc3ccc(OCc4cccc(F)c4)cc3)c2c1`, the IC50 was found to be 25 µM in the experiment on MCF7 and 25.1 µM with HepG2 [1].
Turning to `O=C(CN1CCCCC1)Nc1ccc2ncnc(Nc3cccc(Cl)c3)c2c1`, the half-maximal inhibitory concentration (IC50) with MCF7 is > 100 µM; in the experiment with HepG2 [1], 12 µM. In the experiment with HepG2 [2], the “Ratio IC50” value turned out to be 2.
With `CN1CCN(CC(=O)Nc2ccc3ncnc(Nc4ccc(Cl)c(C(F)(F)F)c4)c3c2)CC1`, the IC50 with MCF7 is > 100 µM; with HepG2 [1], 25.3 µM.
`O=C(CN1CCCC1)Nc1ccc2ncnc(Nc3ccc(Br)cc3)c2c1`: the concentration for half-maximal inhibition (IC50) with MCF7 and in the experiment with HepG2 [1] was > 100 µM each time.
With `CN1CCN(CC(=O)Nc2ccc3ncnc(Nc4cccc(Cl)c4)c3c2)CC1`, the half-maximal inhibitory concentration (IC50) in the experiment on MCF7 and with HepG2 [1] was > 100 µM each time.
Turning to `O=C(CN1CCCC1)Nc1ccc2ncnc(Nc3cccc(Br)c3)c2c1`, the IC50 was 12 µM in the experiment with MCF7 and > 100 µM in the experiment with HepG2 [1].
For `CN1CCN(CC(=O)Nc2ccc3ncnc(Nc4cccc(C(F)(F)F)c4)c3c2)CC1`, the IC50 with MCF7 and in the experiment with HepG2 [1] was > 100 µM throughout.
On to `O=C(CN1CCCC1)Nc1ccc2ncnc(Nc3cccc(C(F)(F)F)c3)c2c1`, for which the values for the IC50 in the experiment with MCF7 and in the experiment with HepG2 [1] were > 100 µM and 25.2 µM, respectively.
Consider `O=C(CN1CCOCC1)Nc1ccc2ncnc(Nc3ccc(OCc4ccccc4)cc3)c2c1`, for which the results for the half-inhibitory concentration (IC50) in the experiment on MCF7 and with HepG2 [1] were 25 µM and > 100 µM, respectively.
For `O=C(CN1CCOCC1)Nc1ccc2ncnc(Nc3ccc(Br)cc3)c2c1`, the IC50 in the experiment on MCF7 and in the experiment with HepG2 [1] was > 100 µM in each case.
Regarding `O=C(CN1CCOCC1)Nc1ccc2ncnc(Nc3cccc(Br)c3)c2c1`, the half-inhibitory concentration (IC50) amounted to 15 µM with MCF7 and 19 µM in the experiment on HepG2 [1].

As a reminder, the IC50 is the concentration needed to halve the response being measured.
